pKi: −log10 of the molar value.
Columns and labels:
[1] = target: T1, Adenosine receptor A2b (Homo sapiens) (UniProt P29275); assay: Displacement of [3H]PSB-603 from human adenosine A2B receptor expressed in CHO cell membranes at 1 uM relative to control
T1 sequence (whole entry): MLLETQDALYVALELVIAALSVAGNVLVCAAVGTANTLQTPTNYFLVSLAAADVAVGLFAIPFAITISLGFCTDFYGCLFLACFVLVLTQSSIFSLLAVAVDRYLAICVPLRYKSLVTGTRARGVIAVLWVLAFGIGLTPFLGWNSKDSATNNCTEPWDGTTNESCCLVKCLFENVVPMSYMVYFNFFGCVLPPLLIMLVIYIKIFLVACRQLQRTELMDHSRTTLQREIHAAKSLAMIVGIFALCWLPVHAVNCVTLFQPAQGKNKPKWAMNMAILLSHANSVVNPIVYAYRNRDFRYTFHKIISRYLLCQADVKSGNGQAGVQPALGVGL

Adenosine receptor A1 = target: T2, Adenosine receptor A1 (Rattus norvegicus, UniProt P25099); assay: Displacement of [3H]CCPA from adenosine A1 receptor in rat brain cortical membranes; type: cell membranes
T2 sequence (P25099 whole entry): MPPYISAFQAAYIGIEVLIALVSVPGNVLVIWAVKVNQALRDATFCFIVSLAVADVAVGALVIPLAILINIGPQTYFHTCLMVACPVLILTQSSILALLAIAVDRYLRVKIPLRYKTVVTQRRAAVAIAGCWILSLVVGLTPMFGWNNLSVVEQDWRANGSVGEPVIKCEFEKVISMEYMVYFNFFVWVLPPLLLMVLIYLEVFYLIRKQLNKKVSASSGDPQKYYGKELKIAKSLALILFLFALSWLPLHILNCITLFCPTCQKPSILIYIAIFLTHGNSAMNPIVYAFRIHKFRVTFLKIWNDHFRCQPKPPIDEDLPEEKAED
Procedure, shortened: (§1)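 Membrane radioligand binding: A1 in rat brain cortical membranes and A2A in rat brain striatal membranes, with human A1 and A2A in recombinant CHO cell membranes. Radioligands are [3H]CCPA for A1 and [3H]MSX-2 for A2A. Full concentration-inhibition curves use six to ten concentrations spanning three orders of magnitude, with at least three independent experiments.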

Adenosine receptor A3 = target: T3, Adenosine receptor A3 (Homo sapiens, UniProt P0DMS8); assay: Displacement of [3H]PSB-11 from human adenosine A3 receptor expressed in CHO cell membranes
T3 sequence (P0DMS8 whole entry): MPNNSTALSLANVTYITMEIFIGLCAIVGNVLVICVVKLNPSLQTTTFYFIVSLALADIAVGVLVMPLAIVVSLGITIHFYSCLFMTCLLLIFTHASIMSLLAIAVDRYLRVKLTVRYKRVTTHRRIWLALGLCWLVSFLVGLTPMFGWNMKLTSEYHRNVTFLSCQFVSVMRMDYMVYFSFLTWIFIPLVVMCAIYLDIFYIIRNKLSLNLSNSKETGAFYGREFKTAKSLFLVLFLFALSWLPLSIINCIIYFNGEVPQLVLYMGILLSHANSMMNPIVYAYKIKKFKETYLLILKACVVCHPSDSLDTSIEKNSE
Procedure, shortened: (§2)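 Membranes from CHO cells recombinantly expressing human A2B or A3 receptor. Radioligands are [3H]PSB-603 for A2B and [3H]PSB-11 for A3. Competition curves use six to ten test-compound concentrations spanning three orders of magnitude, with at least three independent experiments.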

Adenosine receptor A2b = target: T4, Adenosine receptor A2b (Homo sapiens, UniProt P29275); assay: […] from human adenosine A2B receptor expressed in CHO cell membranes; details: in the assay text read “[3H]PSB-603” for “[3H]PSB-602”
T4 sequence (P29275 whole entry): T1 sequence (whole entry)
Procedure, shortened: as §2

Adenosine receptor A2a = Adenosine receptor A2a (Rattus norvegicus, UniProt P30543); assay: Displacement of [3H]MSX-2 from adenosine A2A receptor in rat brain striatal membranes; type: cell membranes, Striatum, Membrane
Procedure, shortened: as §1

[2] = target: T5, Adenosine receptor A3 (Homo sapiens) (UniProt P0DMS8); assay: Displacement of [3H]PSB-11 from human adenosine A3 receptor expressed in CHO cell membranes at 1 uM relative to control
T5 sequence (whole entry): T3 sequence (P0DMS8 whole entry)

[3] = target: T6, Adenosine receptor A1 (Rattus norvegicus) (UniProt P25099); assay: Displacement of [3H]CCPA from adenosine A1 receptor in rat brain cortical membranes at 1 uM relative to control; type: cell membranes
T6 sequence (whole entry): T2 sequence (P25099 whole entry)

Chain of Adenosine receptor A2a (P30543 whole entry): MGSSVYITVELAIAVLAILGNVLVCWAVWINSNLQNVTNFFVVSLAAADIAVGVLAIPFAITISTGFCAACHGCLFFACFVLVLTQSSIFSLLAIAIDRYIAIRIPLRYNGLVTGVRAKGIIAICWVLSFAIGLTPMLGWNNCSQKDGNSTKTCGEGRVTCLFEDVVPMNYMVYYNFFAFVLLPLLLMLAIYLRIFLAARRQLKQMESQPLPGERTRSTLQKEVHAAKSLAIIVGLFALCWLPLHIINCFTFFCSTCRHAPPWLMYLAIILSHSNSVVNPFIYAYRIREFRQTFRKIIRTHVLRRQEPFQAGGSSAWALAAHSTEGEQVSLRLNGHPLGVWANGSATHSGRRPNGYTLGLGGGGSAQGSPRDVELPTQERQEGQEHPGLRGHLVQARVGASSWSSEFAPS

CCCCn1c(=O)c2c(nc3n2CCCN3CCc2ccc(OCC(=O)NCc3cccc(Cl)c3)cc2)n(CCCC)c1=O
inhibition [1]: 18%
pKi (Adenosine receptor A1): 6.16
pKi (Adenosine receptor A3): < 6.00
pKi (Adenosine receptor A2b): < 6.00
pKi (Adenosine receptor A2a): 5.19
inhibition [2]: 42%

CCCn1c(=O)c2c(nc3n2CCCN3CCc2ccc(OCC(=O)NCc3ccccc3)cc2)n(CCC)c1=O
inhibition [1]: 22%
pKi (Adenosine receptor A1): < 5.00
pKi (Adenosine receptor A3): < 6.00
pKi (Adenosine receptor A2b): < 6.00
inhibition [3]: 26%
pKi (Adenosine receptor A2a): 5.49
inhibition [2]: 34%

CCCCn1c(=O)c2c(nc3n2CCCN3CCc2ccc(OCC(=O)NCc3ccc(Cl)cc3)cc2)n(CCCC)c1=O
inhibition [1]: 31%
pKi (Adenosine receptor A1): 6.23
pKi (Adenosine receptor A3): < 6.00
pKi (Adenosine receptor A2b): < 6.00
pKi (Adenosine receptor A2a): 5.14
inhibition [2]: 23%

CCCCn1c(=O)c2c(nc3n2CCCN3CCc2ccc(OCC(=O)NCCCn3ccnc3)cc2)n(CCCC)c1=O
pKi (Adenosine receptor A1): 6.71
pKi (Adenosine receptor A3): 6.06
pKi (Adenosine receptor A2b): 6.56
pKi (Adenosine receptor A2a): 6.24

CCCn1c(=O)c2c(nc3n2CCCN3CCc2ccc(OCC(=O)NCc3ccc(F)cc3)cc2)n(CCC)c1=O
inhibition [1]: 31%
pKi (Adenosine receptor A1): < 5.00
pKi (Adenosine receptor A3): < 6.00
pKi (Adenosine receptor A2b): < 6.00
inhibition [3]: 37%
pKi (Adenosine receptor A2a): 5.87
inhibition [2]: 41%

CCCn1c(=O)c2c(nc3n2CCCN3CCc2ccc(OCC(=O)NCCN3CCOCC3)cc2)n(CCC)c1=O
pKi (Adenosine receptor A1): 6.29
pKi (Adenosine receptor A3): < 6.00
pKi (Adenosine receptor A2b): 6.04
pKi (Adenosine receptor A2a): 5.95
inhibition [2]: 21%

CCCCn1c(=O)c2c(nc3n2CCCN3CCc2ccc(OCC(=O)NCc3cccc(OC)c3)cc2)n(CCCC)c1=O
inhibition [1]: 41%
pKi (Adenosine receptor A1): 5.80
pKi (Adenosine receptor A3): < 6.00
pKi (Adenosine receptor A2b): < 6.00
pKi (Adenosine receptor A2a): 5.79
inhibition [2]: 41%

CCCn1c(=O)c2c(nc3n2CCCN3CCc2ccc(OCC(=O)NCCCn3ccnc3)cc2)n(CCC)c1=O
pKi (Adenosine receptor A1): 6.22
pKi (Adenosine receptor A3): 6.00
pKi (Adenosine receptor A2b): 6.06
pKi (Adenosine receptor A2a): 6.20

CCCCn1c(=O)c2c(nc3n2CCCN3CCc2ccc(OCC(=O)NCCCNC3CCCCC3)cc2)n(CCCC)c1=O
pKi (Adenosine receptor A1): 6.93
pKi (Adenosine receptor A3): 6.45
pKi (Adenosine receptor A2b): 6.67
pKi (Adenosine receptor A2a): 5.90

CCCn1c(=O)c2c(nc3n2CCCN3CCc2ccc(OCC(=O)NCCCN3CCCC3)cc2)n(CCC)c1=O
pKi (Adenosine receptor A1): 6.84
pKi (Adenosine receptor A3): < 6.00
pKi (Adenosine receptor A2b): 6.34
pKi (Adenosine receptor A2a): 6.49
inhibition [2]: 33%

CCCn1c(=O)c2c(nc3n2CCCN3CCc2ccc(OCC(=O)NCCc3ccc(S(N)(=O)=O)cc3)cc2)n(CCC)c1=O
inhibition [1]: 30%
pKi (Adenosine receptor A1): 5.00
pKi (Adenosine receptor A3): < 6.00
pKi (Adenosine receptor A2b): < 6.00
inhibition [3]: 45%
pKi (Adenosine receptor A2a): 5.73
inhibition [2]: 28%

CCCn1c(=O)c2c(nc3n2CCCN3CCc2ccc(OCC(=O)NCCc3ccccn3)cc2)n(CCC)c1=O
inhibition [1]: 39%
pKi (Adenosine receptor A1): 6.25
pKi (Adenosine receptor A3): < 6.00
pKi (Adenosine receptor A2b): < 6.00
pKi (Adenosine receptor A2a): 5.87
inhibition [2]: 31%

CCCn1c(=O)c2c(nc3n2CCCN3CCc2ccc(OCC(=O)NCc3cccc(Cl)c3)cc2)n(CCC)c1=O
inhibition [1]: 22%
pKi (Adenosine receptor A1): 5.86
pKi (Adenosine receptor A3): 6.24
pKi (Adenosine receptor A2b): < 6.00
pKi (Adenosine receptor A2a): 6.09

CCCCn1c(=O)c2c(nc3n2CCCN3CCc2ccc(OCC(=O)NCc3ccccc3)cc2)n(CCCC)c1=O
pKi (Adenosine receptor A1): 6.49
pKi (Adenosine receptor A3): 6.22
pKi (Adenosine receptor A2b): 6.24
pKi (Adenosine receptor A2a): 5.89

CCCCn1c(=O)c2c(nc3n2CCCN3CCc2ccc(OCC(=O)NCCc3ccc(S(N)(=O)=O)cc3)cc2)n(CCCC)c1=O
inhibition [1]: 31%
pKi (Adenosine receptor A1): < 5.00
pKi (Adenosine receptor A3): < 6.00
pKi (Adenosine receptor A2b): < 6.00
inhibition [3]: 27%
pKi (Adenosine receptor A2a): 5.64
inhibition [2]: 23%

CCCCn1c(=O)c2c(nc3n2CCCN3CCc2ccc(OCC(=O)NCCc3ccccn3)cc2)n(CCCC)c1=O
inhibition [1]: 39%
pKi (Adenosine receptor A1): 6.42
pKi (Adenosine receptor A3): < 6.00
pKi (Adenosine receptor A2b): < 6.00
pKi (Adenosine receptor A2a): 5.97
inhibition [2]: 44%

CCCCn1c(=O)c2c(nc3n2CCCN3CCc2ccc(OCC(=O)NCCN3CCOCC3)cc2)n(CCCC)c1=O
pKi (Adenosine receptor A1): 6.74
pKi (Adenosine receptor A3): < 6.00
pKi (Adenosine receptor A2b): 6.53
pKi (Adenosine receptor A2a): 6.17
inhibition [2]: 46%

— ChEMBL document CHEMBL4257504, “Tricyclic xanthine derivatives containing a basic substituent: adenosine receptor affinity and drug-related properties” (Medchemcomm, 2018)
